Data reported in ChEMBL document CHEMBL2040760, “Synthesis and biological evaluation of novel (-)-Cercosporamide derivatives as potent selective PPARγ modulators” (Eur J Med Chem, 2012).
Activity calls are given as the source filed them. The calls are words filed in the database; no cut-off is given here.

Legend:
[1] = target: T1, Peroxisome proliferator-activated receptor gamma (Homo sapiens) (UniProt P37231); test: Modulation of full-length human pSG5-fused PPARgamma expressed in MG-63 cells co-expressing pGV-P2-PPRE after 24 hrs by luciferase reporter gene based transactivation assay relative to 5-(4-{[6-(4-hydroxy-3,5-dimethylphenoxy)-1-methyl-1H-benzimidazol- 2-yl]methoxy}benzyl)-1,3-thiazolidine-2,4-dione; assay type: cell-based
T1 sequence (whole entry): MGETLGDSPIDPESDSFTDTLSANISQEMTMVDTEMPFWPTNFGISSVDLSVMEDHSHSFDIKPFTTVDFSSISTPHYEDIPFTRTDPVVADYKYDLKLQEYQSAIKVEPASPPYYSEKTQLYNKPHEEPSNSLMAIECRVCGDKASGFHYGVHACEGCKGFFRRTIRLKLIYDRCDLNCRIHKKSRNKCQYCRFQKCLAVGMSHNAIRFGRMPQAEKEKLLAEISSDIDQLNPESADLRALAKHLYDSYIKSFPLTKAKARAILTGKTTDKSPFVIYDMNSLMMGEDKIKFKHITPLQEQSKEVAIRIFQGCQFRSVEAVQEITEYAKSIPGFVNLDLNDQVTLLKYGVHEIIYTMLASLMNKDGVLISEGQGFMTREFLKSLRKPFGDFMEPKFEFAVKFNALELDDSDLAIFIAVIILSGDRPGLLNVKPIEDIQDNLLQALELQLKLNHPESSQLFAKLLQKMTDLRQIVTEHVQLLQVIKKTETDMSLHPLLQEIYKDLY
Summary of the method: (§1)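 MG-63 cells transiently co-transfected (Lipofectamine, 4 h, serum- and antibiotic-free) with pSG5-hPPARγ and pGV-P2-PPRE luciferase reporter, replated at 40,000 cells/well. After 24 h and medium change, exposed to graded compound concentrations for 20 h. Luciferase luminescence read as the output.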

[2] = target: T2, Peroxisome proliferator-activated receptor gamma (Homo sapiens, UniProt P37231); test: Modulation of full-length human pSG5-fused PPARgamma expressed in MG-63 cells co-expressing pGV-P2-PPRE after 24 hrs by luciferase reporter gene based transactivation assay; assay type: cell-based; summary of the method: as §1
T2 sequence (P37231 whole entry): T1 sequence (whole entry)

Rattus norvegicus [3] = test: Toxicity in Zucker diabetic fatty rat assessed as increase in body weight at >1 mg/kg, po qd for 12 days; assay type: organism-based; details: in vivo, 288 h
Summary of the method: (§2)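 Female ZDF rats, 5 weeks old on arrival, acclimatised over 1 week on MR-DBT chow with 10% lard. Randomised on Day -1 by BW, PG, insulin and blood indices. Once-daily oral gavage in 0.5% methylcellulose at 0.01–100 mg/kg for 12 days, n = 5. BW recorded daily. Tail-vein plasma taken Day 12 for glucose, TG, FFA and insulin kits. Dunnett vs vehicle.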

[4] = Solubility of the compound in JP2 at pH 6.8; assay type: physicochemical; details: JP2, pH 6.8
Summary of the method: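 Solubility was measured in JP2 medium at pH 6.8.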

[5] = Terminal half life in Fischer rat at 10 mg/kg, iv; assay type: ADME, organism-based; design: dose 10 mg/kg, route intravenous; details: in vivo, read-out: beta t1/2 (converted)
Summary of the method: (§3)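 Male Fischer rats, fasted overnight, received the potassium salt at 10 mg/kg (5 mg/mL, 2 mL/kg). Vehicle was 20% HCO-60 in saline orally or 5% HCO-60 intravenously. Jugular-vein blood was taken and plasma drug measured by LC-MS/MS. Non-compartmental PK analysis; oral n = 4.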

[6] = Total clearance in Fischer rat at 10 mg/kg, iv; assay type: ADME, organism-based; design: dose 10 mg/kg, route intravenous; details: in vivo; summary of the method: as §3
[7] = Oral bioavailability in Fischer rat at 10 mg/kg; assay type: ADME, organism-based; details: in vivo; summary of the method: as §3
Rattus norvegicus [8] = test: Antidiabetic activity in Zucker diabetic fatty rat assessed as reduction of non-fasting plasma glucose level at >1 mg/kg, po qd for 12 days; assay type: functional; summary of the method: as §2
Rattus norvegicus [9] = test: Toxicity in Wistar-Imamichi rat assessed as increase in body weight at 30 to 100 mg/kg, po qd for 14 days; assay type: organism-based; design: dose 30-100 mg/kg, route oral; details: in vivo, 336 h
Summary of the method: (§4)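 Female Wistar–Imamichi rats, 7 weeks old on arrival, randomised by BW. Once-daily oral gavage in 0.5% methylcellulose for 14 days, n = 5, BW recorded daily. On Day 14, 0.05% Evans blue was given i.v. (0.1 mL/100 g) and aortic blood drawn at 10 min. Heart weighed. Plasma TCA-deproteinised, sonicated, A620 read, and plasma volume computed from an EB calibration curve.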

Rattus norvegicus [10] = test: Toxicity in Wistar-Imamichi rat assessed as increase plasma volume at 100 mg/kg, po qd for 14 days; assay type: organism-based; design: dose 100 mg/kg, route oral; details: in vivo, 336 h; summary of the method: as §4
Rattus norvegicus [11] = test: Toxicity in Wistar-Imamichi rat assessed as increase heart weight at 100 mg/kg, po qd for 14 days; assay type: organism-based; design: dose 100 mg/kg, route oral; details: in vivo, 336 h; summary of the method: as §4
[12] = target: T1, Peroxisome proliferator-activated receptor gamma (Homo sapiens); test: Modulation of human GAL4-fused PPARgamma LBD expressed in COS7 cells co-expressing pG5luc by luciferase reporter gene based transactivation assay relative to control; assay type: cell-based; details: COS-7
Summary of the method: (§5)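 COS7 cells in DMEM with 10% FBS were transfected with pM-hPPARγ, pM-PPARα or pM-PPARδ (GAL4-LBD) plus pG5luc using Lipofectamine 2000, then reseeded and held about 24 h. Serial dilutions were added, with 0.1% DMSO as control, for about 24 h more. Read-out was luciferase luminescence. Mean ± S.E.M., n = 3.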

[13] = target: T3, Peroxisome proliferator-activated receptor alpha (Homo sapiens) (UniProt Q07869); test: Modulation of human GAL4-fused PPARalpha LBD expressed in COS7 cells co-expressing pG5luc at 10 uM by luciferase reporter gene based transactivation assay; assay type: cell-based; details: COS-7; summary of the method: as §5
T3 sequence (whole entry): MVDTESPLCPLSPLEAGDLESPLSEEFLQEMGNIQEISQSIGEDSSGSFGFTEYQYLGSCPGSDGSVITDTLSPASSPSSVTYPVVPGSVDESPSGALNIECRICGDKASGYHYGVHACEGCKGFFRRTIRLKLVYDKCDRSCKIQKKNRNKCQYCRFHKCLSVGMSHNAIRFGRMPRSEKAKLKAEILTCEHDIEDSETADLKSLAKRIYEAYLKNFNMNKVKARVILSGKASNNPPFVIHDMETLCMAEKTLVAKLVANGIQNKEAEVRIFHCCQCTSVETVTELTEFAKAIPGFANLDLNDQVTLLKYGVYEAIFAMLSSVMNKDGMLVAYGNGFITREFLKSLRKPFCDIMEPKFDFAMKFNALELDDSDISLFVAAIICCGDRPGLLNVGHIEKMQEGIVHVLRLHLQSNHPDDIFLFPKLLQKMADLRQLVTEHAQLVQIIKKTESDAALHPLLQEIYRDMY

[14] = target: T4, Peroxisome proliferator-activated receptor delta (Homo sapiens) (UniProt Q03181); test: Modulation of human GAL4-fused PPARdelta LBD expressed in COS7 cells co-expressing pG5luc at 10 uM by luciferase reporter gene based transactivation assay; assay type: cell-based; details: COS-7; summary of the method: as §5
T4 sequence (whole entry): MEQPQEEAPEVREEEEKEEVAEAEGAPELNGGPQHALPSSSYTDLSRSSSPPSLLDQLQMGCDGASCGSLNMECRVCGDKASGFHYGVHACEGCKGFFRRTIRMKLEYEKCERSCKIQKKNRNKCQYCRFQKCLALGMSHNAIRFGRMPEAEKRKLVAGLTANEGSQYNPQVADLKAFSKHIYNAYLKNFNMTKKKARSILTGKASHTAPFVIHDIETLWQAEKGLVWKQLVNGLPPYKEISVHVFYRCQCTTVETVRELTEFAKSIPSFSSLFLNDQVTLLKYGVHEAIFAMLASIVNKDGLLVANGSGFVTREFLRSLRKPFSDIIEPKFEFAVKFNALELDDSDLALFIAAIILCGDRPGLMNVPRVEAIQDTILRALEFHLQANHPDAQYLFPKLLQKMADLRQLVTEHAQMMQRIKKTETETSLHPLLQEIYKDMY

Rattus norvegicus [15] = test: Antidiabetic activity in po dosed Zucker diabetic fatty rat assessed as improvement in plasma lipids profiles administered qd for 12 days; assay type: functional, organism-based; summary of the method: as §2
Rattus norvegicus [16] = test: Antidiabetic activity in Zucker diabetic fatty rat assessed as reduction of triglyceride level at 100 mg/kg, po qd for 12 days; assay type: functional, organism-based; design: dose 100 mg/kg; summary of the method: as §2
Rattus norvegicus [17] = test: Antidiabetic activity in Zucker diabetic fatty rat assessed as reduction of free fatty acids level at >1 mg/kg, po qd for 12 days; assay type: functional, organism-based; summary of the method: as §2

Compound | Emax [1] [%] | EC50 [2] [nM] | also measured
COc1cc(O)c2c(c1C(=O)NCc1c(C)cc(Cl)c3ccccc13)OC1=CC(O)=C(C(C)=O)C(=O)[C@]12C | 57 | 22 | –
CCCCc1ccc2ccccc2c1CNC(=O)c1c(OC)cc(O)c2c1OC1=CC(O)=C(C(C)=O)C(=O)[C@]12C | 22 | 59 | –
COc1cc(O)c2c(c1C(=O)NCc1c(C)ccc3cc(Cl)ccc13)OC1=CC(O)=C(C(C)=O)C(=O)[C@]12C | 26 | 56 | –
CCc1cc(F)c2ccccc2c1CNC(=O)c1c(OC)cc(O)c2c1OC1=CC([O-])=C(C(C)=O)C(=O)[C@]12C.[K+] | – | – | Activity (Rattus norvegicus [3]): Toxic; solubility [4]: 910 µg/mL; half-life [5]: 240 min; clearance [6]: 6.98 mL/min/kg; bioavailability [7]: 58%; Activity (Rattus norvegicus [8]): <200 mg/dL; Activity (Rattus norvegicus [9]): Toxic; Activity (Rattus norvegicus [10]): Non-toxic; Activity (Rattus norvegicus [11]): Non-toxic
COc1cc(O)c2c(c1C(=O)NCc1c(C)ccc3c(Cl)cccc13)OC1=CC(O)=C(C(C)=O)C(=O)[C@]12C | 59 | 170 | –
CCc1cc(F)c2ccccc2c1CNC(=O)c1c(OC)cc(O)c2c1OC1=CC(O)=C(C(C)=O)C(=O)[C@]12C | 38 | – | Emax [12]: 64%; Activity [13]: inactive; Activity [14]: inactive; Activity (Rattus norvegicus [15]): Dose-dependent effect; Activity (Rattus norvegicus [16]): Active; Activity (Rattus norvegicus [17]): Active

Continued by falling EC50 [2], values first:

Emax [1] [%] | EC50 [2] [nM] | Compound | also measured
39 | 16 | COc1cc(O)c2c(c1C(=O)NCc1c(C)ccc3c(F)cccc13)OC1=CC(O)=C(C(C)=O)C(=O)[C@]12C | –
44 | 4.9 | COc1cc(O)c2c(c1C(=O)NCc1c(C)ccc3ccc(Cl)cc13)OC1=CC(O)=C(C(C)=O)C(=O)[C@]12C | –
50 | 4.8 | COc1cc(O)c2c(c1C(=O)NCc1c(C)cc(F)c3ccccc13)OC1=CC(O)=C(C(C)=O)C(=O)[C@]12C | –
